Where a name gives a salt, the structure may show the parent alone.
Assays:
RBL-2H3 [1] = experiment: Inhibition of beta-hexosaminidase in anti-DNP IgE sensitized rat RBL2H3 cells at 100 uM after 10 mins; assay type: functional; conditions: RBL-2H3, 10 min
Summary of the method: (§1)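 IgE-sensitized RBL-2H3 cells (2 × 10^5/well) in Siraganian buffer with 5.6 mM glucose, 1 mM CaCl2, 0.1% BSA, 10 min at 37 °C; sample in DMSO (final 0.1%) added for 10 min, then DNP-BSA (final 10 μg/mL). After 10 min supernatant reacted with 1 mM p-nitrophenyl-N-acetyl-β-D-glucosaminide, pH 4.5, 37 °C, 1 h; stopped at pH 10, A405. Percent inhibition; IC50 determined graphically.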

RBL-2H3 [2] = experiment: Inhibition of beta-hexosaminidase in anti-DNP IgE sensitized rat RBL2H3 cells after 10 mins; assay type: functional, cell-based; conditions: RBL-2H3, 10 min; summary of the method: as §1
Mus musculus = experiment: Antiallergic activity in ddY mouse ear at 200 mg/kg, po by passive cutaneous anaphylaxis reaction; assay type: functional
RBL-2H3 [3] = experiment: Inhibition of anti-DNP IgE-induced TNFalpha production in rat RBL2H3 cells after 4 hrs by ELISA; assay type: functional, cell-based; conditions: RBL-2H3, 4 h
Summary of the method: (§2)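 RBL-2H3 cells (2 × 10^5/well in MEM) sensitized with anti-DNP IgE, then stimulated with DNP-BSA antigen in presence of sample; TNF-α and IL-4 in medium measured 4 h later by rat ELISA. Percent inhibition calculated; IC50 read graphically.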

RBL-2H3 [4] = experiment: Inhibition of anti-DNP IgE-induced IL4 production in rat RBL2H3 cells after 4 hrs by ELISA; assay type: functional, cell-based; conditions: RBL-2H3, 4 h; summary of the method: as §2

In the case of `COc1cc(C=O)ccc1O` [VANILLIN], the inhibition at 100 µM (RBL-2H3 [1]) is reported as 5.9%.
With `O=Cc1ccc(CO)o1` [AES-103] the inhibition at 100 µM (RBL-2H3 [1]) was 3.4%.
`O=C(O)c1cc2c([nH]c3ccccc32)c([C@@H](O)CO)n1` [DICHOTOMINE B] was tested, and the inhibition at 100 µM (RBL-2H3 [1]) was 1.2%.
In the case of `COc1ccc(CCC(=O)O)cc1OC`, the inhibition at 100 µM (RBL-2H3 [1]) is reported as 2.3%.
`CCC(O)c1cc(OC)c2c(c1)OCO2` (configuration not stated) gave an inhibition at 100 µM (RBL-2H3 [1]) of 1.2%.
With `CN1CCC(=C2c3ccccc3CC(=O)c3sccc32)CC1` [KETOTIFEN FUMARATE] the IC50 (RBL-2H3 [2]) was 220 µM.
In the case of `COc1cc(C(=O)O)ccc1O` [VANILLIC ACID], the inhibition at 100 µM (RBL-2H3 [1]) is reported as 8.4%.
`CCCCOC(=O)c1cc2c([nH]c3ccccc32)c([C@@H](O)CO)n1` [DICHOTOMINE D] was tested, and the inhibition at 100 µM (RBL-2H3 [1]) was 11.2%.
Molecule `O=Cc1ccc(CO)[nH]1` has an inhibition at 100 µM (RBL-2H3 [1]) of 8.5%.
`COc1cc(C(C)=O)ccc1O` [APOCYNIN] showed an inhibition at 100 µM (RBL-2H3 [1]) of 2.3%.
With `C[C@H](O)c1nc(C(=O)O)cc2c1[nH]c1ccccc12` [DICHOTOMINE A] the inhibition at 100 µM (RBL-2H3 [1]) was 5.9%.
`COc1ccc(/C=C/C(=O)Nc2ccccc2C(=O)O)cc1OC` [TRANILAST] showed an IC50 (RBL-2H3 [2]) of 490 µM and an inhibition in vivo at 200 mg/kg (Mus musculus) of 72.4%.
In the case of `COC(=O)c1cc2c([nH]c3ccccc32)c([C@@H](O)CO)n1` [DICHOTOMINE C], the IC50 (RBL-2H3 [3]) is reported as 19 µM, the inhibition at 100 µM (RBL-2H3 [1]) is reported as 89.2% and the IC50 (RBL-2H3 [4]) is reported as 15 µM. The IC50 (RBL-2H3 [2]) was 62 µM.
